# Screens deposited in PubChem by The Scripps Research Institute Molecular Screening Center.
# S1P1 ag pot: S1P1 (human) agonism or agonism potentiation. activation, % at 9.5 µM. S1P1 CRE-bla cells, forskolin, beta-lactamase FRET, potentiator mode; S1P1 agonist co-added at EC20, 2 nM; 100% = saturating reference agonist, 0% = basal. AID 449. 0.57% of 56,000 active;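 active = activation above a cutoff set at the mean activation of all tested compounds plus 3 SD, cut at about 54% in these data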;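 note: forskolin at 4 µM as EC80 and the EC20 agonist is SEW2871; 100% = SEW2871 at its EC100 plus forskolin at EC80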
# Target sequence (P21453 whole entry, looked up): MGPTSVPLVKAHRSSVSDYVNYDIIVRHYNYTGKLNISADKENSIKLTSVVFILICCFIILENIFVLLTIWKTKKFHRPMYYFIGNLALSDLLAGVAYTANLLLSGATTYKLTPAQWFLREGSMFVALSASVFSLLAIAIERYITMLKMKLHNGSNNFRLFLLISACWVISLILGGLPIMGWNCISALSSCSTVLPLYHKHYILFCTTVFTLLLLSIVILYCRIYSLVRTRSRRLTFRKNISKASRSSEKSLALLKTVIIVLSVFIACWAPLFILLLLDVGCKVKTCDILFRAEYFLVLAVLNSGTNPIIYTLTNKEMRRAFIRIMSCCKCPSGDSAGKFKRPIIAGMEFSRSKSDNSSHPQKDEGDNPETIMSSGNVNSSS
# S1P3 agonist: activates the human S1P3 receptor | Q99500 | S1P3 NFAT-BLA reporter cells, agonism, FRET ratio; relative to 1 µM S1P, basal subtracted | activation, % at 4.5 µM | 0.1% of 60,000 active;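 active = activation above the screen-wide mean plus 3 SD, cut at about 4.5% in these data, passing the limit was not always enough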
#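 Assay system: CHO cells stably expressing human S1P3, Gα16 and NFAT-β-lactamase reporter. Timing: overnight plating, 4 h compound 37 °C, 2 h substrate RT. Signal: β-lactamase FRET emission ratio 460/535 nm. Measure: percent activation versus median 1 µM S1P response, basal-subtracted, per plate. Repeats: primary screen single test, confirmation screen in triplicate.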
# 5-HT1A blocker: blocks the human serotonin 5-HT1a receptor; P08908; CHO 5-HT1a Ga15 NFAT-bla reporter, antagonist mode; inhibition, % at 10 µM; 0.68% of 62,000 active; AID 612;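 active = inhibition above the mean of all tested compounds plus 3 SD, cut at about 43% in these data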;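 note: receptor stimulated by 5-CT agonist at 100 nM near EC80; beta-lactamase reporter measured by ratiometric fluorescence of a cleavable substrate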
# 5HT1a ag: 5-HT1a (human) receptor agonism; P08908; activation, % at 10 µM; AID 567; CHO 5-HT1a Ga15 NFAT-bla reporter, FRET ratio; 0% basal, 100% maximal reference agonist; 0.56% of 65,000 active;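 active = activation above the screen-wide mean activation plus 3 SD, cut at about 19% in these data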;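 note: 0% = DMSO wells and 100% = 5-CT at EC100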
# 5HT1E ag: 5-HT1E (human) receptor agonism; AID 574; P28566; CHO 5-HT1E Ga15 NFAT-bla reporter, FRET; 0% DMSO wells, 100% control agonist wells; activation, % at 6 µM; 0.69% of 65,000 active;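 active = activation above a set limit, the screen-wide mean activation plus 3 SD, cut at about 8.5% in these data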;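 note: 100% = positive control agonist at 1 µM giving full maximal response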
# 5HT1E antag: 5-HT1E (human) receptor antagonism. AID 571. CHO 5-HT1E Ga15 NFAT-bla reporter, FRET, antagonist. inhibition, % at 6 µM. 0.99% of 65,000 active;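 active = inhibition above a set limit, the mean inhibition across every tested compound plus 3 SD, cut at about 29% in these data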;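 note: signal is the 460 over 535 nm emission ratio of beta-lactamase substrate; 0% = agonist plus DMSO wells and 100% = wells without agonist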
# Starred values were filed as active, the others as inactive; . = not tested or not shown. Only some compounds are listed: those with a hit (about 3% of all), similar ones and a draw of the others.
SMILES,S1P1 ag pot,S1P3 agonist,5-HT1A blocker,5HT1a ag,5HT1E ag,5HT1E antag
CCOc1ccccc1N1CCN(Cc2ccc(OC)c(OC)c2OC)CC1,8.9,-1.4,79.8*,-3.4,16.6*,2.8
COc1ccc(C(=O)N2CCN(C(=O)c3cc(OC)c(OC)c(OC)c3)CC2)cc1,3.8,0.5,-4.2,0.9,0.9,-9.7
Cc1noc(C)c1S(=O)(=O)N(CCc1ccccc1)Cc1ccccc1,-2.8,-1.0,8.3,-2.2,-2.0,1.8
Cn1c(=O)oc2cc(S(=O)(=O)NCCN3CCCCCC3)ccc21,-18.8,-0.3,4.1,-2.2,-0.2,-1.8
OCCN1CCN(c2ncnc3c2sc2nc(N4CCOCC4)c4c(c23)CCC4)CC1,.,.,-18.9,1.2,1.7,15.8
CCOC(=O)c1ccc(CNC(=O)Cn2nnc(-c3ccc(C)cc3)n2)o1,32.3,-0.7,9.9,-0.3,0.4,-5.4
CCCCOc1ccc(C(=O)Nc2ccc(N3CCN(C)CC3)cc2)cc1,-5.7,0.3,11.2,-2.7,15.1*,11.0
CCOc1ccc(C(C)=O)cc1N1C(=O)C2C3C=CC(O3)C2C1=O (stereo not given),76.3,1.2,60.5*,-2.3,0.4,39.3*
CCCCN(C)CCCNC(=O)Cn1c(=O)sc2ccccc21,.,.,12.0,-2.2,69.7*,-5.5
CC1(C)CC(=O)C2=C(C1)Oc1nc3ccccc3cc1C2C(C#N)C#N (stereo not given),30.2,-6.1,.,-1.3,-0.4,28.2
O=C(CCSc1nnc2scc(-c3ccccc3)n12)NCc1ccc2c(c1)OCO2,-37.7,0.0,3.2,1.1,-1.1,17.9
CCN(CC)c1nc(Nc2ccc(Cl)cc2)nc(OCC#N)n1,-16.1,-0.9,31.2,1.4,-0.2,33.0*
Cc1noc(C)c1CSc1nnc(-c2ccncc2)n1-c1ccc(Cl)c(Cl)c1,16.5,-0.5,-2.7,0.3,0.3,-4.1
COc1ccc(S(=O)(=O)N2CCC(C(=O)NCc3ccccn3)CC2)cc1C,-29.4,-0.6,-9.2,2.4,0.2,-8.3
Cc1nc(N2CCN(Cc3nc4ccccc4[nH]3)CC2)c2oc3ccccc3c2n1,.,.,10.9,3.2,27.8*,31.5*
Cc1cccn2c(=O)c3cc(C#N)c(=NC(=O)c4ccncc4)n(Cc4ccco4)c3nc12,-2.8,0.0,-5.2,1.8,0.7,-2.1
CCNc1nc2c(c(=O)n(Cc3ccccc3)c(=O)n2C)n1Cc1ccccc1,-13.9,0.4,-0.5,37.4*,0.4,0.2
Cc1cc(C)n(Cc2ccc(C(=O)NCCC3=CCCCC3)o2)n1,3.1,-1.3,.,65.1*,-0.8,4.9
CCC(C)(C(=O)NC1CCCC1)N(Cc1ccco1)C(=O)c1ccc2c(c1)OCO2 (stereo not given),1.2,-1.4,49.0*,-1.9,-0.2,-20.1
Cn1c(=O)[nH]c(=O)c2c1nc(Br)n2CCCSc1nc2ccccc2o1,-22.7,-1.5,14.1,3.3,-0.1,33.9*
CCOc1ccc2[nH]c(=O)c(CN(Cc3cccs3)Cc3nnnn3C(C)(C)CC)cc2c1,9.0,-0.3,31.6,6.6,9.5*,16.7
CCCOc1ccccc1C1CC(=O)Nc2cc3c(cc21)OCCO3 (stereo not given),-17.7,-1.3,75.0*,-1.2,-0.2,71.0*
COCCn1nnnc1C(c1ccc(OC)c(OC)c1)N1CCN(c2nc3ccccc3s2)CC1 (stereo not given),-0.7,-0.8,8.6,1.6,-0.1,5.5
COc1ccc(Cl)cc1N1C(=O)C2CCCN2C1c1ccc(F)cc1 (stereo not given),-6.8,-0.8,1.9,-1.5,-0.4,4.6
CCC(C)(C)n1nnnc1C(c1ccc(O)c(OC)c1)N1CCN(c2nc3ccccc3s2)CC1 (stereo not given),4.8,-0.7,25.9,-0.4,24.9*,4.9
COc1cc(C(=O)N2CCN(c3cc(Cl)ccc3Cl)CC2)cc(OC)c1OC,-0.2,-0.8,21.5,0.2,-0.1,63.5*
CCOC(=O)N1CCN(S(=O)(=O)c2ccc(F)c(C(=O)Nc3cccc(C)c3C)c2)CC1,-2.2,1.8,-5.6,-0.2,-0.5,-5.7
O=C(NCC1CCCO1)C1C2C=CC3(CN(Cc4cccs4)C(=O)C13)O2 (stereo not given),-11.0,-0.8,6.7,-1.4,28.9*,2.5
COc1ccc(N2CCN(c3ncnc4c3cnn4-c3ccc(C)cc3C)CC2)cc1,15.2,-2.0,3.1,-1.2,0.1,-3.4
